Results: ChEMBL document CHEMBL4477258, “Ca-asp bound X-ray structure and inhibition of Bacillus anthracis dihydroorotase (DHOase)” (Bioorg Med Chem, 2016)
Activity calls are given as the source filed them. No cut-off for these calls is given here.

Experiments:
[1] = biological target: T1, Dihydroorotase (Bacillus anthracis) (UniProt Q81WF0); assay: Inhibition of Bacillus anthracis Sterne His-tagged DHOase expressed in Escherichia coli BL21(DE3) Gold cells using DHO as substrate assessed as enzyme activity at 25 or 400 uM preincubated for 10 mins followed by substrate addition measured after 30 mins by DAMO-TSC reagent based colorimetric assay relative to control; set-up: scale not given: the % may be the effect or the level left; conditions: Bacillus anthracis str. Sterne
T1 sequence (whole entry): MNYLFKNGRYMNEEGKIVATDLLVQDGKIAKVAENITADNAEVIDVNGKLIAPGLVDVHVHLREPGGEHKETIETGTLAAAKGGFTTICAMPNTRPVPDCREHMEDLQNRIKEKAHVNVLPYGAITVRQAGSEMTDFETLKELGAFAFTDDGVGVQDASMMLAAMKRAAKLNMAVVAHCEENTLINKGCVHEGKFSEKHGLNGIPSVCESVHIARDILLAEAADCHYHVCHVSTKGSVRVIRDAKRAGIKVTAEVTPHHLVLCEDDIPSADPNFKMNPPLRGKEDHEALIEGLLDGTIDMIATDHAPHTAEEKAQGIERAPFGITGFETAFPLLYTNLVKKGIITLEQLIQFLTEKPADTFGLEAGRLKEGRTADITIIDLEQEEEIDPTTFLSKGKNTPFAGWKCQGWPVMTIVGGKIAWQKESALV
Procedure, shortened: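 Reverse reaction run in duplicate. Fragments at 400 μM or compounds at 25 μM final, 10 min at room temperature. 10 μL of 320 μM DHO added, 30 min reaction, quenched with acidic DAMO-TSC. Colour developed 16 h in the dark, A540 read.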

[2] = biological target: T1, Dihydroorotase (Bacillus anthracis); assay: Binding affinity to Bacillus anthracis Sterne His-tagged DHOase expressed in Escherichia coli BL21(DE3) Gold cells assessed as change in melting temperature at 400 uM incubated for 10 mins by SYPRO orange dye based fluorescence thermal shift assay; conditions: Bacillus anthracis str. Sterne
Procedure, shortened: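 Histidine-tagged DHOase at 5 μM final in 50 mM MES pH 6.5, 0.01% CHAPS, 150 mM NaCl, 2 mM TCEP. Fragment added at 400 μM final and incubated 10 min at room temperature, then SYPRO Orange at 10X diluted from 5000X stock. Heated 25 to 95 °C at […], fluorescence read at ex/em 470/623 nm. Tm shift >2 °C scored as a hit.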

Dihydroorotase [3] = biological target: T2, Dihydroorotase (Bacillus anthracis, UniProt Q81WF0); assay: Binding affinity to Bacillus anthracis Sterne His-tagged DHOase expressed in Escherichia coli BL21(DE3) Gold cells by surface plasmon resonance analysis; set-up: species or system Bacillus anthracis str. Sterne
T2 sequence (Q81WF0 whole entry): T1 sequence (whole entry)
Procedure, shortened: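 His-tag-cleaved DHOase amine-coupled to a CM5 chip at pH 4.5. Ethanolamine-blocked channel used as reference. Compounds run at 0–200 μM (2-fold dilutions) in PBS-P with 2% DMSO and 0.5 mM TCEP, at 10 μL/min and 25 °C. KD taken from steady-state affinity fit of equilibrium response. SD from three independent experiments.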

[4] = biological target: T1, Dihydroorotase (Bacillus anthracis); assay: (§1) Binding affinity to Bacillus anthracis Sterne His-tagged DHOase expressed in Escherichia coli BL21(DE3) Gold cells in presence of N-carbamyl-L-aspartate by surface plasmon resonance analysis; conditions: Bacillus anthracis str. Sterne
Procedure, shortened: (§2)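 His-tag-cleaved DHOase immobilized on a CM5 chip, with a blank reference channel. Compounds run at 0–200 μM (2-fold dilutions) at 25 °C, 10 μL/min, in PBS-P with 2% DMSO, 0.5 mM TCEP and 1 mM Ca-asp. KD taken from steady-state affinity fit. SD from three independent experiments.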

Dihydroorotase [5] = biological target: T2, Dihydroorotase; assay: as §1; set-up: species or system Bacillus anthracis str. Sterne; procedure, shortened: as §2

Cn1ccc2c(CO)cccc21
Activity [1]: < 50%
ΔTm [2]: > 2 °C
Kd (Dihydroorotase [3]; read-out: Kd): 67 to 334 µM
Activity [4]: Active

COc1ccc2[nH]c3c(c2c1)CCNC3(NC#N)SC (stereo not drawn)
Kd (Dihydroorotase [3]; read-out: Kd): 21 to 119 µM
Kd (Dihydroorotase [5]; read-out: Kd): 144 µM

CCC1NCCn2cccc21 (stereo not drawn)
Activity [1]: < 50%
ΔTm [2]: > 2 °C
Kd (Dihydroorotase [3]; read-out: Kd): 67 to 334 µM
Activity [4]: Active

CCC(=O)Nc1ccc(OC)cc1OC
Activity [1]: < 50%
ΔTm [2]: > 2 °C
Kd (Dihydroorotase [3]; read-out: Kd): 170 µM
Kd (Dihydroorotase [5]; read-out: Kd): 170 µM

CSC1(NC#N)NCCc2c1[nH]c1ccc(F)cc21 (stereo not drawn)
Activity [1]: < 50%
ΔTm [2]: > 2 °C
Kd (Dihydroorotase [5]; read-out: Kd): > 1000 µM

CCC(=O)Nc1cc(OC)cc(OC)c1
Activity [1]: < 50%
ΔTm [2]: > 2 °C
Kd (Dihydroorotase [3]; read-out: Kd): 157 µM
Kd (Dihydroorotase [5]; read-out: Kd): 281 µM

COc1ccc2[nH]c3c(c2c1)CCNC31CCOCC1
Activity [1]: < 50%
ΔTm [2]: > 2 °C
Kd (Dihydroorotase [3]; read-out: Kd): 380 µM
Kd (Dihydroorotase [5]; read-out: Kd): 314 µM

COc1ccc2[nH]c3c(c2c1)CCNC3
Kd (Dihydroorotase [3]; read-out: Kd): 588 µM
Kd (Dihydroorotase [5]; read-out: Kd): 675 µM

COc1ccc2[nH]c3c(c2c1)CN(C(C)=O)CC3
Activity [1]: < 50%
ΔTm [2]: > 2 °C
Kd (Dihydroorotase [3]; read-out: Kd): 205 µM
Kd (Dihydroorotase [5]; read-out: Kd): 215 µM

Cc1ccc2[nH]c3c(c2c1)CCNC3
Kd (Dihydroorotase [3]): Not Active
Kd (Dihydroorotase [5]): Not Active

CCS(=O)(=O)N(C)c1ccc(C(=O)N2CCCC2)cc1
Activity [1]: < 50%
ΔTm [2]: > 2 °C
Kd (Dihydroorotase [3]; read-out: Kd): 67 to 334 µM
Activity [4]: Active

COc1ccc2[nH]c(CN)cc2c1
Kd (Dihydroorotase [3]): Not Active
